Experimental data published in ChEMBL document CHEMBL5678806, “NMS-P937, an orally available, specific small-molecule polo-like kinase 1 inhibitor with antitumor activity in solid and hematologic malignancies” (Mol Cancer Ther, 2012).

Key:
CAMA-1 = assay: Antiproliferative activity against human CAMA-1 cells assessed as inhibition of cell growth incubated for 72 hrs by cell-titer glo assay; assay type: functional, cell-based; details: CAMA-1, 72 h
Outline: (§1)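 Cells seeded 10,000–30,000/cm² (adherent) or 100,000/mL (suspension) in medium with 10% fetal calf serum; after 24 h treated in duplicate with serial dilutions for 72 h. Viable cells read by CellTiter-Glo luminescence; IC50 from sigmoidal fit; at least two independent experiments.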

OPM-2 = assay: Antiproliferative activity against human OPM-2 cells assessed as inhibition of cell growth incubated for 72 hrs by cell-titer glo assay; assay type: functional, cell-based; details: OPM-2, 72 h
Outline: (§2)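 Cells from ATCC or ECACC, kept in supplier-recommended medium with 1% penicillin-streptomycin at 37°C, 5% CO₂. Seeded at 10,000–30,000/cm² (adherent) or 100,000/mL (nonadherent) in medium with 10% fetal calf serum. Dosed after 24 h in duplicate with serial dilutions. Viable cells read by CellTiter-Glo 72 h later. IC50 from sigmoidal fit. At least two independent experiments.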

[1] = Cmax in Beagle dog at 5 mg/kg, iv by LC-MS analysis; assay type: ADME, organism-based, Canis lupus familiaris; details: in vivo
[2] = Half-life in nu/nu mouse at 10 mg/kg, iv by LC-MS analysis; assay type: ADME, organism-based; details: in vivo
[3] = Tmax in nu/nu mouse at 10 mg/kg, po by LC-MS analysis; assay type: ADME, organism-based; details: in vivo
Caco-2 = assay: Antiproliferative activity against human Caco-2 cells assessed as inhibition of cell growth incubated for 72 hrs by cell-titer glo assay; assay type: functional, cell-based; details: Caco-2, 72 h; outline: as §1
SK-MES-1 = assay: Antiproliferative activity against human SK-MES-1 cells assessed as inhibition of cell growth incubated for 72 hrs by cell-titer glo assay; assay type: functional, cell-based; details: SK-MES-1, 72 h
MDA-MB-436 = assay: Antiproliferative activity against human MDA-MB-436 cells assessed as inhibition of cell growth incubated for 72 hrs by cell-titer glo assay; assay type: functional, cell-based; details: MDA-MB-436, 72 h
Outline: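 Cells seeded at 10,000–30,000/cm² (adherent) or 100,000/mL (nonadherent) in medium with 10% fetal calf serum; after 24 h, treated in duplicate with serial dilutions for 72 h. Viable cell number read by CellTiter-Glo luminescence; IC50 from sigmoidal fit; at least two independent experiments.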

[4] = target: Vascular endothelial growth factor receptor 3 (Homo sapiens, UniProt P35916); assay: Inhibition of VEGFR3 (unknown origin) in presence of [gamma-33P]ATP
Toledo = assay: Antiproliferative activity against human Toledo cells assessed as inhibition of cell growth incubated for 72 hrs by cell-titer glo assay; assay type: functional, cell-based
[5] = target: Mitotic checkpoint serine/threonine-protein kinase BUB1 (Homo sapiens, UniProt O43683); assay: Inhibition of BUB1 (unknown origin) in presence of [gamma-33P]ATP
Sequence of Mitotic checkpoint serine/threonine-protein kinase BUB1 (O43683 whole entry): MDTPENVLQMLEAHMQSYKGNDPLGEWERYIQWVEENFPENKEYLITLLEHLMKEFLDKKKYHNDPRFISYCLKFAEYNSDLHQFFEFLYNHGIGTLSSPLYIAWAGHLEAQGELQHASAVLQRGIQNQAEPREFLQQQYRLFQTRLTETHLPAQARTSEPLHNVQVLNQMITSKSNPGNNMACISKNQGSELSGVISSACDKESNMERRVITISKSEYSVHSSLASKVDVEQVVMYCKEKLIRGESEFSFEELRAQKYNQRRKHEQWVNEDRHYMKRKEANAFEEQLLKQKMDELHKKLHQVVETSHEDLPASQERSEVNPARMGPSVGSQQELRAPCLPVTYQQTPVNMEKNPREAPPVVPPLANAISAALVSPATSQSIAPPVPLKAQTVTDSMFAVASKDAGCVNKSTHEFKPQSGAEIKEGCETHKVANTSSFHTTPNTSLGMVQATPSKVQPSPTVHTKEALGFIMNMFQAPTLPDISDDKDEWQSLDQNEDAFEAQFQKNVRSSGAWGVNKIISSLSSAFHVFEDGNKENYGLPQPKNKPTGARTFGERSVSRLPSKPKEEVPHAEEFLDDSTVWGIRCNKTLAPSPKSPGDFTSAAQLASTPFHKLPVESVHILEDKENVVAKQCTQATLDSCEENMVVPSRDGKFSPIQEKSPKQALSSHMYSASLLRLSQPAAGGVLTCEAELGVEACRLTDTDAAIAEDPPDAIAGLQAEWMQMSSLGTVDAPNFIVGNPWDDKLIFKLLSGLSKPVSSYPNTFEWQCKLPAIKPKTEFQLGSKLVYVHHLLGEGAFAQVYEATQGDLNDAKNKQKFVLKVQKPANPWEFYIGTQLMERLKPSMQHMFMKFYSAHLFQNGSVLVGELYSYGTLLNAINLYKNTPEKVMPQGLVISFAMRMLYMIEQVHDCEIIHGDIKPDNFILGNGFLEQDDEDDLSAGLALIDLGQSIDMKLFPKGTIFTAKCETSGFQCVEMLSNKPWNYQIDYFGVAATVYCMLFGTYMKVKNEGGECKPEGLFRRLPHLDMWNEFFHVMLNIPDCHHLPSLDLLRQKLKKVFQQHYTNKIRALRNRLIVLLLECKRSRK

UACC-257 = assay: Antiproliferative activity against human UACC-257 cells assessed as inhibition of cell growth incubated for 72 hrs by cell-titer glo assay; assay type: functional, cell-based; details: UACC-257, 72 h
[6] = target: Casein kinase I isoform gamma-3 (Homo sapiens) (UniProt Q9Y6M4); assay: Inhibition of N-terminal 6His-tagged recombinant human CK1gamma3 (1 to 330 residues) expressed in baculovirus infected Sf21 cells assessed as residual activity at 1 uM relative to control
1A9/ptx-22 = assay: Antiproliferative activity against human 1A9/ptx-22 cells assessed as inhibition of cell growth incubated for 72 hrs by cell-titer glo assay; assay type: functional, cell-based; details: 1A9/ptx-22, 72 h; outline: as §1
RO82-W-1 = assay: Antiproliferative activity against human RO82-W-1 cells assessed as inhibition of cell growth incubated for 72 hrs by cell-titer glo assay; assay type: functional, cell-based; details: RO82-W-1, 72 h; outline: as §2
[7] = target: Tyrosine-protein kinase receptor TYRO3 (Homo sapiens) (UniProt Q06418); assay: Inhibition of N-terminal His6-tagged recombinant human Rse (451 to end residues) expressed in baculovirus infected Sf21 cells assessed as residual activity at 0.1 uM relative to control
HL-60 = assay: Antitumor activity against human HL-60 cells xenografted in nu/nu mouse assessed as tumor growth inhibition at 60 mg/kg, po administered for 10 days relative to control; assay type: functional; details: HL-60, 240 h, time 10 day, read-out: TGI
[8] = target: BDNF/NT-3 growth factors receptor (Homo sapiens) (UniProt Q16620); assay: Inhibition of N-terminal His6 tagged recombinant human TrkB (455 to end residues) expressed in baculovirus infected Sf21 cells assessed as residual activity at 1 uM relative to control
Sequence of BDNF/NT-3 growth factors receptor (Homo sapiens) (Q16620 32-822 limits assumed): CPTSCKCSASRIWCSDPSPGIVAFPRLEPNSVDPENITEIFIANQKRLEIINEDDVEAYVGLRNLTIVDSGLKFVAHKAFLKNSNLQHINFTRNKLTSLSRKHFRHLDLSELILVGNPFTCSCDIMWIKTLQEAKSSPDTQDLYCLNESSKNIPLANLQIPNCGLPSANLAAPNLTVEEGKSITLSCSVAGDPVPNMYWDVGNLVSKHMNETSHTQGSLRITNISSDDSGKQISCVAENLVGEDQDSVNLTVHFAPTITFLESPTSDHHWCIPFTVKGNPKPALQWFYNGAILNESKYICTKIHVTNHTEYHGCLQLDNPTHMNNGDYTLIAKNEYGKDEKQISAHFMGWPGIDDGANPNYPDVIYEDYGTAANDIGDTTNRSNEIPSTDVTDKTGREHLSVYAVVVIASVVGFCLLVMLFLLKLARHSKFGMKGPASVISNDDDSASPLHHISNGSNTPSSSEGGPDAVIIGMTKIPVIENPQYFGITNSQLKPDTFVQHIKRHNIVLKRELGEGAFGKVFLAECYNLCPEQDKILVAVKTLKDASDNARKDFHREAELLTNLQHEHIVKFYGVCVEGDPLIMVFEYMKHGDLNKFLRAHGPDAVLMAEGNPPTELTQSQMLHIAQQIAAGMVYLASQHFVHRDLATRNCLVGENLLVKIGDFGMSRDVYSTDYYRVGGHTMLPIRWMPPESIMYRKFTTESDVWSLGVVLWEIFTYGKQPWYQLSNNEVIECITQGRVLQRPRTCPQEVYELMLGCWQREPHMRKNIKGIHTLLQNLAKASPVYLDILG

[9] = target: Mitogen-activated protein kinase kinase kinase 5 (Homo sapiens) (UniProt Q99683); assay: Inhibition of N-Terminal GST and C-terminal His6-tagged recombinant human ASK1 (649 to 946 residues) expressed in E. coli cell assessed as residual activity at 0.1 uM relative to control
[10] = target: Death-associated protein kinase 3 (Homo sapiens) (UniProt O43293); assay: Inhibition of N-terminal GST tagged recombinant human ZIPK (1 to 290 residues) expressed in E. coli assessed as residual activity at 1 uM relative to control
Sequence of Death-associated protein kinase 3 (Homo sapiens) (O43293 whole entry, looked up, the tested form may be a part): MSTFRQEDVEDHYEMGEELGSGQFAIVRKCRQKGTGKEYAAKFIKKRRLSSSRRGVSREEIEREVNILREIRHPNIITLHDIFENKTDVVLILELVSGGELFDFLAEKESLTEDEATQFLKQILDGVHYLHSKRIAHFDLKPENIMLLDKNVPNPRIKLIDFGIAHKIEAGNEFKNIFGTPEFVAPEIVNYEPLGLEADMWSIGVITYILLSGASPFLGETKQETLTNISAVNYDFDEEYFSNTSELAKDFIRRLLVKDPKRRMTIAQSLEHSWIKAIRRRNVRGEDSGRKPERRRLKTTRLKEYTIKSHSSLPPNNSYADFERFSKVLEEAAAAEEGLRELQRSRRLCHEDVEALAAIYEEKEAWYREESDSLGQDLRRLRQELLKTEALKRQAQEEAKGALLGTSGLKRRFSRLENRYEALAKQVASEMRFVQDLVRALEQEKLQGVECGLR

[11] = target: Macrophage colony-stimulating factor 1 receptor (Homo sapiens) (UniProt P07333); assay: Inhibition of N-terminal His6-tagged recombinant human Fms (538 to end residues) expressed in baculovirus infected Sf21 cells assessed as residual activity at 1 uM relative to control
Sequence of Macrophage colony-stimulating factor 1 receptor (Homo sapiens) (P07333 whole entry): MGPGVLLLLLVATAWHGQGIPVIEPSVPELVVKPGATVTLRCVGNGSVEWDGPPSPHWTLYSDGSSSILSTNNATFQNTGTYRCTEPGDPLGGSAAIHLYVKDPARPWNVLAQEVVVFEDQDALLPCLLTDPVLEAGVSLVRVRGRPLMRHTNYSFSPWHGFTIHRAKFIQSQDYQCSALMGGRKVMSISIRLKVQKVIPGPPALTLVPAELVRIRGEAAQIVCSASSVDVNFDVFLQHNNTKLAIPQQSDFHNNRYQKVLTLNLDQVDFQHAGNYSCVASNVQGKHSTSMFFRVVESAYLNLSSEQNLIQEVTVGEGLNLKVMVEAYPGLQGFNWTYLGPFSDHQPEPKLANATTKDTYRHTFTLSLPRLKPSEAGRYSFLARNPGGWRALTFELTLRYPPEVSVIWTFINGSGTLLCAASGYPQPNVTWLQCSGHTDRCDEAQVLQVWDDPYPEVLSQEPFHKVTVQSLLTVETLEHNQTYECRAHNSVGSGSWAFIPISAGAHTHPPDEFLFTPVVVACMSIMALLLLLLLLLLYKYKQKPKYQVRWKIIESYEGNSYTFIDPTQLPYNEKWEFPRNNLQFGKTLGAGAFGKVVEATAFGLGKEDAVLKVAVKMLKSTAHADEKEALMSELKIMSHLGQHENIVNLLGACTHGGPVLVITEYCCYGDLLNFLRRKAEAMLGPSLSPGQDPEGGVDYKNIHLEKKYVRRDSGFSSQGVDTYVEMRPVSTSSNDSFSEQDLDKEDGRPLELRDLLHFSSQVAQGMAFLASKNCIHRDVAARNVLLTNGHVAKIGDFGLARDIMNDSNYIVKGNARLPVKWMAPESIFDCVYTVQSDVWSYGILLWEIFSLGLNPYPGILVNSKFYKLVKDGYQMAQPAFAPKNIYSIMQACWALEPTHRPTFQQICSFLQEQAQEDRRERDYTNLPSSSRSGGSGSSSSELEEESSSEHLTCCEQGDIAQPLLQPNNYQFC

786-0 = assay: Antiproliferative activity against human 786-0 cells assessed as inhibition of cell growth incubated for 72 hrs by cell-titer glo assay; assay type: functional, cell-based; details: 786-0, 72 h; outline: as §1
[12] = target: Serine/threonine-protein kinase Nek3 (Homo sapiens) (UniProt P51956); assay: Inhibition of N-terminal 6His-tagged recombinant full length human NEK3 expressed in baculovirus infected Sf21 cells assessed as residual activity at 0.1 uM relative to control
Sequence of Serine/threonine-protein kinase Nek3 (Homo sapiens) (P51956 whole entry): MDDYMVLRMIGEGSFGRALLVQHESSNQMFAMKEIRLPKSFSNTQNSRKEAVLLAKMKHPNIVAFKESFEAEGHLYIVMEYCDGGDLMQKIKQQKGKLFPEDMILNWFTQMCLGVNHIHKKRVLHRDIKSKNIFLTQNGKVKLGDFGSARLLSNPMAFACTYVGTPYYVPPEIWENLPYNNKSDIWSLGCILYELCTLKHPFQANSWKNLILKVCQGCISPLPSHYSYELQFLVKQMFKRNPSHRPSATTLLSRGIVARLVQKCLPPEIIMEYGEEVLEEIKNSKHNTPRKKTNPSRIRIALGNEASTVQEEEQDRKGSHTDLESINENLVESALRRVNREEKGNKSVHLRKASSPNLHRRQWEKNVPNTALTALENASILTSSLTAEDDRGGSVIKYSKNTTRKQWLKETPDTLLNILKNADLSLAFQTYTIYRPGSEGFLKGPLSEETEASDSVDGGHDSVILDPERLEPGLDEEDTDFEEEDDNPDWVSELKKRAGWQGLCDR

[13] = Antiproliferative activity against human AML-NS8 cells assessed as inhibition of cell growth incubated for 72 hrs by cell-titer glo assay; assay type: functional, cell-based; details: AML-NS8, 72 h; outline: as §1
[14] = target: MAP kinase-activated protein kinase 5 (Homo sapiens) (UniProt Q8IW41); assay: Inhibition of N-terminal His6-tagged recombinant human full-length PRAK expressed in baculovirus infected Sf21 cells assessed as residual activity at 1 uM relative to control
Sequence of MAP kinase-activated protein kinase 5 (Homo sapiens) (Q8IW41 whole entry): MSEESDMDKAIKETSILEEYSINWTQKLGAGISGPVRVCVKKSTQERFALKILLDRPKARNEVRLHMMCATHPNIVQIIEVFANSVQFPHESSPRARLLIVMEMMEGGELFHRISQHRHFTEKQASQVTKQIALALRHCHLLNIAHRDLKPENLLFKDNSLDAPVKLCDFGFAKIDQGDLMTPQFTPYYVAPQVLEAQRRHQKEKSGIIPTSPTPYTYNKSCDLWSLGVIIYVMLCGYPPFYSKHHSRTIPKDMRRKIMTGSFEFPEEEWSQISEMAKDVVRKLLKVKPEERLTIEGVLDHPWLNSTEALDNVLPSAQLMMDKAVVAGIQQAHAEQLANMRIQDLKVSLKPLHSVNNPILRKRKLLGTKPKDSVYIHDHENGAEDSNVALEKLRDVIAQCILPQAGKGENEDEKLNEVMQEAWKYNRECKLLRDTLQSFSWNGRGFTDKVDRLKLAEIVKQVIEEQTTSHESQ

[15] = target: cAMP-dependent protein kinase catalytic subunit PRKX (Homo sapiens) (UniProt P51817); assay: Inhibition of N-terminal 6His-tagged recombinant full-length human PrKX expressed in baculovirus infected Sf21 cells assessed as residual activity at 0.1 uM relative to control
[16] = target: Insulin-like growth factor 1 receptor (Homo sapiens) (UniProt P08069); assay: Inhibition of N-terminal 6His-tagged recombinant human IGF-1R (959 to end residues) expressed in baculovirus infected Sf21 cells assessed as residual activity at 1 uM relative to control
[17] = target: Tyrosine-protein kinase ZAP-70 (Homo sapiens) (UniProt P43403); assay: Inhibition of C-terminal His6 tagged recombinant human full length ZAP-70 expressed in Sf21 cells assessed as residual activity at 0.1 uM relative to control
Sequence of Tyrosine-protein kinase ZAP-70 (Homo sapiens) (P43403 whole entry): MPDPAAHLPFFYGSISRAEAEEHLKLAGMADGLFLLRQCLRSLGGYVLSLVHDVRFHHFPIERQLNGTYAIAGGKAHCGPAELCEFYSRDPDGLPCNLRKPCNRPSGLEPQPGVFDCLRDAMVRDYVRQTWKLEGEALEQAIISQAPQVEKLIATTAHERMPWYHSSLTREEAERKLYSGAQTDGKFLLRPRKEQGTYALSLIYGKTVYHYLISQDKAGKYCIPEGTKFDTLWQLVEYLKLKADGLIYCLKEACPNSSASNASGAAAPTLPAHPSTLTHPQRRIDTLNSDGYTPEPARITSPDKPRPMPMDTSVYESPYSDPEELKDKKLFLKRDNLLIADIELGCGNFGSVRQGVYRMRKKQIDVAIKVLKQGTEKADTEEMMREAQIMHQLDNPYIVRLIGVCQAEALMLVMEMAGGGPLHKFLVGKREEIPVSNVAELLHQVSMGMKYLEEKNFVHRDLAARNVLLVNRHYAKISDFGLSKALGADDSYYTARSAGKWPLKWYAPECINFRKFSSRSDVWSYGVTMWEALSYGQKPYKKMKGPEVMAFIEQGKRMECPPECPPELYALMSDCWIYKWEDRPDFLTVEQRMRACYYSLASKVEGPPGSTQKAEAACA

SMILES: CN1CCN(c2ccc(OC(F)(F)F)c(Nc3ncc4c(n3)-c3c(c(C(N)=O)nn3CCO)CC4)c2)CC1 [ONVANSERTIB]
- IC50 (CAMA-1): 350 nM
- IC50 (OPM-2): 38 nM
- Cmax [1]: 1700 nM
- half-life [2]: 54 min
- Tmax [3]: 24 min
- IC50 (Caco-2): 4760 nM
- IC50 (SK-MES-1): 367 nM
- IC50 (MDA-MB-436): 93 nM
- IC50 [4]: > 10000 nM
- IC50 (Toledo): 42 nM
- IC50 [5]: > 10000 nM
- IC50 (UACC-257): 441 nM
- Activity [6]: 39%
- IC50 (1A9/ptx-22): 65 nM
- IC50 (RO82-W-1): 837 nM
- Activity [7]: 137%
- inhibition in vivo at 60 mg/kg (HL-60): 98%
- Activity [8]: 80%
- Activity [9]: 123%
- Activity [10]: 87%
- Activity [11]: 90%
- IC50 (786-0): 129 nM
- Activity [12]: 127%
- IC50 [13]: 36 nM
- Activity [14]: 77%
- Activity [15]: 90%
- Activity [16]: 114%
- Activity [17]: 88%
